# Compound activity as filed in PubChem BioAssay.
# A selection: hits, their analogues and other compounds. The true share with any hit is near 2.1%.
# EBI2 antag: EBI2 receptor antagonists, beta-arrestin recruitment, primary screen, cell-based, luminescence, 7a,25-OHC stimulation, uHTS. G-protein coupled receptor 183 (Homo sapiens), P32249. 7a,25-OHC stimulated. inhibition, % at 5 µM. hit rate 0.81% among 360,000. AID 651636, 2012; in the data active = inhibition above about 38%;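 also: enzyme fragment complementation signal reports receptor beta-arrestin coupling in cells; 0% = agonist plus DMSO wells and 100% = wells without agonist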
# CCR6 antagonist: CCR6 receptor antagonists, primary screen, cell-based, CHO-K1, luminescence, beta-arrestin, uHTS. C-C chemokine receptor type 6 (Homo sapiens), P51684. CHO-K1 CCR6 PathHunter beta-arrestin, CCL20-stimulated. inhibition, % at 20 µM. hit rate 0.49% among 340,000. AID 493098, 2011;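 active = compounds whose inhibition of the agonist-driven luminescence signal at 20 µM reaches about 50%, limit read from the data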;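 also: cells stimulated with CCL20 at 14 nM final; plate controls were DMSO with CCL20 for no effect and DMSO without agonist for full effect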
# APJ ag: agonists of human apelin receptor APJ, primary screen, CHO-K1 cells, PathHunter beta-arrestin, luminescence; activation, % at 20 µM; P35414; hit rate 0.11% among 330,000; 0% DMSO wells, 100% apelin;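 active = activation more than six SD over the plate average, tested at 20 µM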;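 also: 0% = DMSO alone and 100% = apelin-13 at 10 nM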
#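 Assay system: CHO-K1 APJ beta-arrestin complementation cell line / Compound: single test compound dose, 20 µM final, 1% DMSO / Times: overnight seeding, 90 min compound at 25 °C, 1 h detection / Technique: beta-gal luminescence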
# HTR2A ag: mouse Htr2a agonists via beta-arrestin recruitment, primary screen, cell-based, luminescence. 5-hydroxytryptamine receptor 2A (Mus musculus), P35363. hit rate 0.66% among 360,000. activation, % at 7.6 µM. CHO-K1 mHTR2A beta-arrestin complementation; percent of 30 µM serotonin response;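 active = activation above a run cutoff, the mean activation of all tested compounds plus 3 SD, cut at about 14% in these data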;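 also: 0% = plate median of compound wells and 100% = 30 µM serotonin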
# Target sequence (P35363 whole entry, looked up): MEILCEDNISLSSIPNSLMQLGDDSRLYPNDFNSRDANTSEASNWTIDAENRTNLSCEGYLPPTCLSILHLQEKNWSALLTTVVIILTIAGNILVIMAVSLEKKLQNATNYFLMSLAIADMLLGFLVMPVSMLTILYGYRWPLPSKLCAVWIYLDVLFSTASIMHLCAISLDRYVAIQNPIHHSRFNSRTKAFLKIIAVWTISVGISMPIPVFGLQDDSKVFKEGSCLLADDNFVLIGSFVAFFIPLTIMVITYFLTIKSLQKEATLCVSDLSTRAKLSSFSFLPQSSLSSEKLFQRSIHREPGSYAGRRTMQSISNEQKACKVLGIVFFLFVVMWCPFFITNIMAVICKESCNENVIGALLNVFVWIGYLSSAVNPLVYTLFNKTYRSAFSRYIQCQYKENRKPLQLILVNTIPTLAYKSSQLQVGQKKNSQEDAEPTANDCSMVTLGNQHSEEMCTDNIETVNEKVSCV
# CXCR6 block: CXCR6 receptor inhibitors, primary screen, cell-based, beta-arrestin, luminescence, CHO-K1 PathHunter, 1536-well. C-X-C chemokine receptor type 6 (Homo sapiens), O00574. inhibition, % at 20 µM. hit rate 0.36% among 360,000. AID 602244, 2012; in the data active = inhibition above about 34%, passing the limit was not always enough;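 also: antagonist mode with CXCL16 agonist at 10 nM final; 0% = 10 nM CXCL16 with DMSO and 100% = unstimulated wells without agonist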
# APJ antagonist: antagonists of human apelin receptor APJ, primary screen, CHO-K1 cells, beta-arrestin complementation, luminescence | AID 2521, 2010 | hit rate 0.32% among 330,000 | inhibition, % at 20 µM;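 active = inhibition above about 40% at 20 µM, limit read from the data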;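 also: cells challenged with 10 nM apelin-13 agonist together with compound; plate controls were apelin-13 plus DMSO wells for no effect and DMSO wells lacking apelin-13 for full effect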
# MOR ag counter: OPRM1 agonists via beta-arrestin recruitment, confirmation, counter-screen for mouse HTR2A agonist project, cell-based, luminescence, single concentration; hit rate 5.3% among 2,300; U2OS OPRM1 beta-arrestin PathHunter; DMSO 0%, DAMGO 9.3 µM 100%; shares compounds with HTR2A ag; AID 624380, 2012; activation, % at 9.3 µM;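 active = mean activation above the mean of DMSO-only wells plus 3 SD, cut at about 0.5% in these data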
# HTR2A ag conf: mouse HTR2A agonists, beta-arrestin recruitment, confirmation, cell-based, luminescence, CHO-K1 PathHunter, triplicate. DMSO 0%, 30 µM serotonin 100%. shares compounds with HTR2A ag. activation, % at 7.6 µM. hit rate 19% among 2,300. AID 624381, 2012;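 active = mean activation across triplicates above the hit threshold derived in the original primary screen, cut at about 15% in these data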
# Numbers without * were called inactive; . = no result shown.
SMILES,EBI2 antag,CCR6 antagonist,APJ ag,HTR2A ag,CXCR6 block,APJ antagonist,MOR ag counter,HTR2A ag conf
Nc1nc(F)nc2c1ncn2[C@@H]1O[C@H](CO)[C@@H](O)[C@H]1O,-12,-13,2,20*,-12,-5,0.9*,11
Cc1ccc(Oc2ccc(NS(=O)(=O)c3cccc(C(=O)O)c3)cc2)cc1,-6,9,-5,15*,-1,3,0,-2
CC(C)Oc1ccc(S(=O)(=O)N2CCOCC2)cc1NC(=O)CC1OC(=O)c2ccccc21 (configuration not stated),2,2,-2,16*,5,21,0,0
CN(C)CCCN(Cc1ccc2c(c1)OCO2)C(=O)NC1CCCCC1,-2,-3,0,-7,0,7,.,.
CCCCOc1ccc(S(=O)(=O)NC(=O)C2(C)CCN2C(=O)CCc2ccccc2)cc1 (configuration not stated),-6,.,.,17*,3,.,0,-2
c1coc(C2=NCCc3ccccc32)c1,0,6,-1,6,8,4,.,.
Nc1ccc(NC(=O)c2cccc(C(=O)Nc3ccc(N)cc3Cl)c2)c(Cl)c1,-3,8,-2,3,-11,0,.,.
COc1ccc(NC(=S)Nc2ccc(C)c(S(=O)(=O)N3CCCCC3)c2)cc1,.,.,-1,.,.,-1,.,.
C#CCN(C[C@H]1[C@H](OC(=O)NCCCCCC)[C@H](OC(=O)NCCCCCC)C[C@H]2C(=O)N(c3ccccc3)C(=O)[C@@H]12)S(=O)(=O)c1ccc(C)cc1,3,.,.,15*,-1,.,0,-6
C/C(CCc1ccccc1)=N\NC(=S)NCCc1ccccc1,29,40,-3,-1,26,6,.,.
Cc1ccc(C(=O)NNC(=O)Cn2ccc(C(F)(F)F)n2)o1,-9,5,1,16*,3,9,-1,-1
CCC(C)(C)C1CCC2(CC1)NC(=O)N(CC(=O)NCCc1c[nH]c3ccccc13)C2=O (configuration not stated),8,6,0,-2,2,-10,.,.
CCCCC(CCCCl)C(=O)Nc1ccccc1 (configuration not stated),-8,10,-2,2,4,11,.,.
CCOc1ccc(C(=O)NCC(=O)OCC(=O)N2CCCC2)cc1,-4,10,0,-1,6,-1,.,.
COCCNC(=O)CSc1ccc(-c2nc3ccccc3[nH]2)cn1,-3,-10,3,5,0,-7,.,.
CCN(C(=O)CSc1ccc2ccccc2c1)C1CCS(=O)(=O)C1 (configuration not stated),5,6,-4,16*,-9,-9,-1,0
CCNc1nc(NCC)nc(N(C#N)C(C)C)n1,6,11,0,20*,-3,-34,-1,-3
COc1ccc(NC(=O)CCNS(=O)(=O)c2ccc3[nH]c(=O)oc3c2)cc1Cl,-7,1,1,22*,5,-8,0,3
COc1cccc(NC(=O)NC2(C(=O)N3CCN(C)CC3)CCCCC2)c1,-3,10,-1,-1,0,10,.,.
O=C(CN1C(=O)C2C3C=CC(C3)C2C1=O)OCC(=O)c1ccc(Cl)cc1 (configuration not stated),4,13,9,1,3,3,.,.
CCOc1ccc(CCNC(=O)c2cccc(NC3=NC4CS(=O)(=O)CC4S3)c2)cc1 (configuration not stated),-6,3,0,18*,-3,-6,-1,-4
